Where “and” joins values, the source holds several entries; their conditions need not be identical. Equal entries are not always repeated.
Legend:
Rattus norvegicus [1] = experiment: Percent complete remission of DMBA-induced hormone dependent mammary carcinoma in rats at 2 mg/kg in 9 animals; assay type: functional
Outline: (§1)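 Sprague-Dawley rats bearing established DMBA-induced mammary carcinomas that arose 5–10 weeks after DMBA. Dosed sc as one daily dose Monday to Thursday and a double dose on Friday. Controls got vehicle alone. Tumor area was followed over treatment.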

Rattus norvegicus [2] = experiment: Progressive DMBA-induced hormone dependent mammary carcinoma tumors in rats at 2 mg/kg in 9 animals; assay type: functional; outline: as §1
Rattus norvegicus [3] = experiment: Change in tumor area DMBA-induced hormone dependent mammary carcinoma tumor bearing rats at 2 mg/kg after 28 day therapy in 9 animals
Rattus norvegicus [4] = experiment: New tumor development in DMBA-induced hormone dependent mammary carcinoma in rats at 6 mg/kg; assay type: functional; outline: as §1
Rattus norvegicus [5] = experiment: Change in body weight of DMBA-induced hormone dependent mammary carcinoma tumor bearing rats at 2 mg/kg after 7 day therapy in 9 animals; assay type: functional
Rattus norvegicus [6] = experiment: Initial DMBA-induced hormone dependent mammary carcinoma tumors in rats at 6 mg/kg; assay type: functional; outline: as §1
Rattus norvegicus [7] = experiment: Static unchanged DMBA-induced hormone dependent mammary carcinoma tumors in rats at 2 mg/kg in 9 animals; assay type: functional; outline: as §1
Rattus norvegicus [8] = experiment: Partial remission in DMBA-induced hormone dependent mammary carcinoma tumor bearing rats at 2 mg/kg in 9 animals; assay type: functional; outline: as §1
[9] = biological target: T1, Estrogen receptor (Mus musculus) (UniProt O08537+P19785); experiment: Anti-estrogenic activity in mouse uterotrophic assay at 1 ug as uterus dry weight (mg)/body weight (g) *100; assay type: functional, tissue-based
Outline: (§2)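 Mice dosed sc on 3 consecutive days (dose per animal), together with […] estrone per animal per day. Uterus dry weight (mg)/body weight (g) × 100 was taken 24 h after the last injection, as mean ± SD of 10 animals. Significance by Wilcoxon–Mann–Whitney U test.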

[10] = biological target: T1, Estrogen receptor (Mus musculus); experiment: Estrogenic activity in mouse uterotrophic assay at 0.2 ug as uterus dry weight (mg)/body weight (g) *100; assay type: functional, tissue-based
Outline: (§3)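 Mouse uterotrophic test with the compound alone given sc on 3 consecutive days (dose per animal). Uterus dry weight (mg)/body weight (g) × 100 was measured 24 h after the last injection, as mean ± SD of 10 animals. Significance by Wilcoxon–Mann–Whitney U test.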

[11] = biological target: T1, Estrogen receptor (Mus musculus); experiment: Percent inhibition in anti-uterotrophic assay in mice at 5 ug; assay type: functional; outline: as §2
[12] = biological target: T1, Estrogen receptor (Mus musculus); experiment: Percent inhibition in anti-uterotrophic assay in mice at 0.2 ug; assay type: functional; details: in the assay text read “at 5 ug” for “at 0.2 ug”; outline: as §2
MDA-MB-231 [13] = experiment: (§4) Inhibition of [3H]thymidine incorporation into hormone independent MDA-MB 231 human breast cancer cells at 2x10E-6M; assay type: functional
Outline: (§5)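 MDA-MB 231 cells grown in McCoy 5a with 10% newborn calf serum and gentamycin. Replicate plates were switched to 5% serum 1 h before the run. Compounds were added in Me2SO (final 0.1%). Read-out was [3H]thymidine incorporation into TCA-precipitable material.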

[14] = biological target: T1, Estrogen receptor (Mus musculus); experiment: Anti-estrogenic activity in mouse uterotrophic assay at 0.2 ug as uterus dry weight (mg)/body weight (g) *100; assay type: functional, tissue-based; details: in the assay text read “at 5 ug” for “at 0.2 ug”; outline: as §2
[15] = biological target: T1, Estrogen receptor (Mus musculus); experiment: Percent inhibition in anti-uterotrophic assay in mice at 0.04 ug; assay type: functional; details: in the assay text read “at 1 ug” for “at 0.04 ug”; outline: as §2
Rattus norvegicus [16] = experiment: New tumor development in DMBA-induced hormone dependent mammary carcinoma in rats at 18 mg/kg; assay type: functional; outline: as §1
MDA-MB-231 [17] = experiment: (§6) Inhibition of [3H]thymidine incorporation into hormone independent MDA-MB 231 human breast cancer cells at 1x10E-6M; assay type: functional; outline: as §5
MDA-MB-231 [18] = experiment: as §6; assay type: functional; outline: as §5; remark: listed apart in the source
[19] = biological target: T1, Estrogen receptor (Mus musculus); experiment: Anti-estrogenic activity in mouse uterotrophic assay at 25 ug as uterus dry weight (mg)/body weight (g) *100; assay type: functional, tissue-based; outline: as §2
[20] = biological target: T1, Estrogen receptor (Mus musculus); experiment: Estrogenic activity in mouse uterotrophic assay at 125 ug as uterus dry weight (mg)/body weight (g) *100; assay type: functional, tissue-based; outline: as §3
MDA-MB-231 [21] = experiment: Growth inhibition of hormone independent MDA-MB 231 human breast cancer cells at 5x10E-6M
[22] = biological target: T1, Estrogen receptor (Mus musculus); experiment: Estrogenic activity in mouse uterotrophic assay at 5 ug as uterus dry weight (mg)/body weight (g) *100; assay type: functional, tissue-based; outline: as §3
[23] = biological target: T1, Estrogen receptor (Mus musculus); experiment: Percent inhibition in anti-uterotrophic assay in mice at 1 ug; assay type: functional; outline: as §2
Rattus norvegicus [24] = experiment: Initial DMBA-induced hormone dependent mammary carcinoma tumors in rats at 2 mg/kg; assay type: functional; outline: as §1
MDA-MB-231 [25] = experiment: as §4; assay type: functional; outline: as §5; remark: listed apart in the source
[26] = biological target: T1, Estrogen receptor (Mus musculus); experiment: Anti-estrogenic activity in mouse uterotrophic assay at 5 ug as uterus dry weight (mg)/body weight (g) *100; assay type: functional, tissue-based; outline: as §2
MDA-MB-231 [27] = experiment: Inhibition of [3H]thymidine incorporation into hormone independent MDA-MB 231 human breast cancer cells at 1x10E-5 M; assay type: functional; outline: as §5
[28] = biological target: T1, Estrogen receptor (Mus musculus); experiment: Anti-estrogenic activity in mouse uterotrophic assay at 0.04 ug as uterus dry weight (mg)/body weight (g) *100; assay type: functional, tissue-based; details: in the assay text read “at 1 ug” for “at 0.04 ug”; outline: as §2
[29] = biological target: T1, Estrogen receptor (Mus musculus); experiment: Estrogenic activity in mouse uterotrophic assay at 1 ug as uterus dry weight (mg)/body weight (g) *100; assay type: functional, tissue-based; outline: as §3
Rattus norvegicus [30] = experiment: Initial DMBA-induced hormone dependent mammary carcinoma tumors in rats at 18 mg/kg; assay type: functional; outline: as §1
Rattus norvegicus [31] = experiment: New tumor development in DMBA-induced hormone dependent mammary carcinoma in rats at 2 mg/kg; assay type: functional; outline: as §1
MDA-MB-231 [32] = experiment: Inhibition of [3H]thymidine incorporation into hormone independent MDA-MB 231 human breast cancer cells at 1*10^-5 M; assay type: functional; outline: as §5
[33] = biological target: T1, Estrogen receptor (Mus musculus); experiment: Estrogenic activity in mouse uterotrophic assay at 0.04 ug as uterus dry weight (mg)/body weight (g) *100; assay type: functional, tissue-based; outline: as §3
MDA-MB-231 [34] = experiment: Growth inhibition of hormone independent MDA-MB 231 human breast cancer cells at 1x10E-5 M
MDA-MB-231 [35] = experiment: Inhibition of [3H]thymidine incorporation into hormone independent MDA-MB 231 human breast cancer cells at 5x10E-6M; assay type: functional; outline: as §5
MDA-MB-231 [36] = experiment: Inhibition of [3H]-thymidine incorporation into hormone independent MDA-MB 231 human breast cancer cells at 5x10E-6M; assay type: functional; outline: as §5
[37] = biological target: T1, Estrogen receptor (Mus musculus); experiment: Estrogenic activity in mouse uterotrophic assay at 25 ug as uterus dry weight (mg)/body weight (g) *100; assay type: functional, tissue-based; outline: as §3
[38] = biological target: T1, Estrogen receptor (Mus musculus); experiment: Percent inhibition in anti-uterotrophic assay in mice at 25 ug; assay type: functional; outline: as §2
[39] = biological target: T1, Estrogen receptor (Mus musculus); experiment: Estrogenic activity in mouse uterotrophic assay at 625 ug as uterus dry weight (mg)/body weight (g) *100; assay type: functional, tissue-based; outline: as §3
[40] = biological target: T1, Estrogen receptor (Mus musculus); experiment: Percent inhibition in anti-uterotrophic assay in mice at 625 ug; assay type: functional; outline: as §2
[41] = biological target: T1, Estrogen receptor (Mus musculus); experiment: Anti-estrogenic activity in mouse uterotrophic assay at 625 ug as uterus dry weight (mg)/body weight (g) *100; assay type: functional, tissue-based; outline: as §2
[42] = biological target: T1, Estrogen receptor (Mus musculus); experiment: Anti-estrogenic activity in mouse uterotrophic assay at 125 ug as uterus dry weight (mg)/body weight (g) *100; assay type: functional, tissue-based; outline: as §2
[43] = biological target: T1, Estrogen receptor (Mus musculus); experiment: Percent inhibition in anti-uterotrophic assay in mice at 125 ug; assay type: functional; outline: as §2
Rattus norvegicus [44] = experiment: Change in tumor area DMBA-induced hormone dependent mammary carcinoma tumor bearing rats at 2 mg/kg after 7 day therapy in 9 animals; assay type: functional; details: in the assay text read “28 day” for “7 day”; outline: as §1

T1 sequence (O08537 whole entry, looked up): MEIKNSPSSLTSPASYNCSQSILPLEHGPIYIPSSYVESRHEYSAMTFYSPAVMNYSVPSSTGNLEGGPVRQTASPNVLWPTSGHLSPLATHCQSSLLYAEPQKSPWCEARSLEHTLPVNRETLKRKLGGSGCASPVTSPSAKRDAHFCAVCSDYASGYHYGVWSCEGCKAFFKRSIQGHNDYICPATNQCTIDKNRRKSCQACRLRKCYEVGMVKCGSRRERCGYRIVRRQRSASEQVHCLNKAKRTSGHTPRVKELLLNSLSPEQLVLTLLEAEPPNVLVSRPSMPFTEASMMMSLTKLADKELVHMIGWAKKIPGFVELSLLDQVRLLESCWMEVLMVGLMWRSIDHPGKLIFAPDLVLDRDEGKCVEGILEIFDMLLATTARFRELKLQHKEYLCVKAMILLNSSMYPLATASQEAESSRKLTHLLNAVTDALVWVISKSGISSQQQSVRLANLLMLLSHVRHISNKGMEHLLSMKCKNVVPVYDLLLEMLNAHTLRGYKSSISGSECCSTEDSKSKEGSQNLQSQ
T1 sequence (P19785 whole entry, looked up): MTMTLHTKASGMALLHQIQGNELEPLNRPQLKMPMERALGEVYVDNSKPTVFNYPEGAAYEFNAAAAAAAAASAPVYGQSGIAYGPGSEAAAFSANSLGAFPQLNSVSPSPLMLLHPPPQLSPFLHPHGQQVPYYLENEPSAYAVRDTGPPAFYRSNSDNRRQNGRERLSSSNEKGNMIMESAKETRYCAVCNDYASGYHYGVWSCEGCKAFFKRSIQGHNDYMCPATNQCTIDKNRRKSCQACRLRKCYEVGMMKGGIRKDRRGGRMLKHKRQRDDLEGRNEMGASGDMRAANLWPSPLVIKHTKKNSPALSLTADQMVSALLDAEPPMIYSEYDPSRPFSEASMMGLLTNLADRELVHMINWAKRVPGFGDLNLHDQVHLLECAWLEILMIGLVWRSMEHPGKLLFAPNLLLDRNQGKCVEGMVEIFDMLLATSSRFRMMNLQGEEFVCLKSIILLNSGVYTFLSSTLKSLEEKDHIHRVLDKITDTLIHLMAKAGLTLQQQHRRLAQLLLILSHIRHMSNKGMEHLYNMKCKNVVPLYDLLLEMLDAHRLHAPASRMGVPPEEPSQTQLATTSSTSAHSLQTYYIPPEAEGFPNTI

## CCCn1c(-c2c(Cl)cc(O)cc2Cl)cc2c(Cl)cc(O)cc21
Rattus norvegicus [1]
  Complete remission: 8%
Rattus norvegicus [2]
  Progressive tumors: 23%
Rattus norvegicus [3]
  Change: 57%
Rattus norvegicus [4]
  New tumors: 9
Rattus norvegicus [5]
  Change: 0%
Rattus norvegicus [6]
  No. of tumors: 17
Rattus norvegicus [7]
  Static remission: 50%
Rattus norvegicus [8]
  Partial remission: 19%

## CCn1c(-c2c(Cl)cc(O)cc2Cl)cc2c(Cl)cc(O)cc21
[9]
  Effect: 48.7
[10]
  Effect: 21.7
[11]
  inhibition: 2%
[12]
  inhibition: 2%
MDA-MB-231 [13]
  T/C: 88%
Rattus norvegicus [1]; 2 mg/kg
  Complete remission: 43% and 62% and 56%
[14]
  Effect: 46.3
[15]
  inhibition: -7%
Rattus norvegicus [16]
  New tumors: 5
MDA-MB-231 [17]
  Cell no./dish x10E3: 40.2 cpm/dish x10E3
  Cell no./dish x10E5: 11.35
  T/C: 106%
MDA-MB-231 [18]
  T/C: 98%
[19]
  Effect: 39.3
[20]
  Effect: 40.6
Rattus norvegicus [2]; 2 mg/kg
  Progressive tumors: 24% and 15% and 16%
MDA-MB-231 [21]
  T/C: 51%
[22]
  Effect: 22.2
[23]
  inhibition: -7%
Rattus norvegicus [24]
  No. of tumors: 22
MDA-MB-231 [25]
  Cell no./dish x10E3: 36.2 cpm/dish x10E3
  Cell no./dish x10E5: 9.38
  T/C: 88%
Rattus norvegicus [4]
  New tumors: 4
[26]
  Effect: 46.3
MDA-MB-231 [27]
  Cell no./dish x10E3: 6.6 cpm/dish x10E3
  Cell no./dish x10E5: 2.71
[28]
  Effect: 48.7
[29]
  Effect: 21.5
Rattus norvegicus [30]
  No. of tumors: 20
Rattus norvegicus [31]
  New tumors: 15
Rattus norvegicus [5]; 2 mg/kg
  Change: 2% and 1% and 0%
MDA-MB-231 [32]
  T/C: 16%
[33]
  Effect: 19.8
Rattus norvegicus [6]
  No. of tumors: 22
MDA-MB-231 [34]
  T/C: 25%
MDA-MB-231 [35]
  T/C: 14%
  [3H]thymidine incorporation: 5.8 cpm/dish x10E3
MDA-MB-231 [36]
  Cell no./dish x10E5: 5.44
[37]
  Effect: 45.8
Rattus norvegicus [8]; 2 mg/kg
  Partial remission: 14% and 15% and 24%
[38]
  inhibition: 25%

## Cn1c(-c2c(Cl)cc(O)cc2Cl)cc2c(Cl)cc(O)cc21
[9]
  Effect: 48.5
[11]
  inhibition: 5%
[39]
  Effect: 40.1
[40]
  inhibition: 24%
Rattus norvegicus [1]
  Complete remission: 19%
MDA-MB-231 [17]
  Cell no./dish x10E3: 36.4 cpm/dish x10E3
  Cell no./dish x10E5: 10.12
  T/C: 95%
MDA-MB-231 [18]
  T/C: 88%
[19]
  Effect: 42.7
[20]
  Effect: 34.4
Rattus norvegicus [2]
  Progressive tumors: 28%
[22]
  Effect: 18.2
[23]
  inhibition: -6%
[41]
  Effect: 39.6
Rattus norvegicus [4]
  New tumors: 24
[26]
  Effect: 45.4
MDA-MB-231 [27]
  Cell no./dish x10E3: 2.2 cpm/dish x10E3
  Cell no./dish x10E5: 4.12
[29]
  Effect: 16
Rattus norvegicus [5]
  Change: -2%
MDA-MB-231 [32]
  T/C: 5%
[42]
  Effect: 37.7
Rattus norvegicus [6]
  No. of tumors: 19
MDA-MB-231 [34]
  T/C: 38%
Rattus norvegicus [7]
  Static remission: 25%
[43]
  inhibition: 30%
[37]
  Effect: 26
Rattus norvegicus [8]
  Partial remission: 28%
Rattus norvegicus [44]
  Change: 24%
[38]
  inhibition: 14%
